Measured values: PubChem BioAssay AID651572 (The Scripps Research Institute Molecular Screening Center, 2012)
Hit rate of the full screen: of about 360,000 compounds, about 950 (0.26%) were called active. The sample as a whole holds a higher share of actives than the screen did. Unmarked numbers belong to inactive results.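 The calls were made as follows: active = inhibition above a per-plate limit, mean inhibition of low control wells plus 3 SD (cut at about 25% in these data); inactive = the rest.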

Each compound was assayed against ADP-ribosylation factor GTPase-activating protein 1 (Rattus norvegicus) (UniProt Q62848) (assay: blockers of ARFGAP1-stimulated ARF1 GTP hydrolysis – biochemical, fluorescence polarization, GDP tracer, primary screen (AID 651572;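 also: 0% = DMSO wells with enzyme and 100% = wells lacking Arfgap1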)). Settings: GDP FP detection, at 16.5 µM, stronger effect = higher value.
ADP-ribosylation factor GTPase-activating protein 1 (Rattus norvegicus), sequence (Q62848 1-136 limits assumed): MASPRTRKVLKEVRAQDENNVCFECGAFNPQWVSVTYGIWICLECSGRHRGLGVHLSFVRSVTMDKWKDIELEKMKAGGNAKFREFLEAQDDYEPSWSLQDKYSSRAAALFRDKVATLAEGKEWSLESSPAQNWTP
How it was run: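 material = rat Arfgap1 catalytic domain, aa 1-136 | also added = human ARF1(Δ1-17)-GTP substrate | compound dosing = one concentration, 16.5 µM, DMSO 1.26% | times = GTP hydrolysis reaction 2 h at 25 °C | measured by = FP, GDP Alexa 633 tracer displaced from anti-GDP antibody, 620/688 nm | evaluation = percent inhibition of Arfgap1-stimulated GTP hydrolysis | replication = single well per compound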

In order of falling inhibition:
1. COC(=O)C1=C(C)N(Cc2cccc(C(F)(F)F)c2)C(=NCc2ccccc2)NC1c1ccccc1C(F)(F)F (stereo unspecified)  18.8%
2. O=C1Nc2ccccc2C1=NN=Cc1ccco1  18.3%
3. COC(=O)C1=C(C)N(Cc2ccccc2C(F)(F)F)C(=NCc2ccc(C(F)(F)F)cc2)NC1c1ccc(F)cc1 (stereo unspecified)  16.5%
4. Nc1[nH]c(C(=O)c2ccc(Br)cc2)c(-c2ccc3c(c2)OCO3)c1C(=O)NCCc1c[nH]c2ccccc12  15.2%
5. O=C(O)CCn1c(SCc2cc(=O)n3ccccc3n2)nc2ccsc2c1=O  9.88%
6. CN(C)CCNC(=O)c1cccc(-c2cnc3c(NC=O)cc(-c4cccc(C(F)(F)F)c4)cn23)c1  5.54%
7. CCc1ccc(C2=CC(=O)CC(C)(C)C2=O)cc1  5.54%
8. COC(=O)[C@]12C[C@H](CC(=O)NCCCCc3ccccc3)C(=O)N(Cc3ccc4c(c3)OCO4)C1=C[C@H](C(C)(C)C)O[C@@H]2C  2.49%
9. COc1cccc(NC(=O)N(C)C[C@@H]2OCc3cn(nn3)CCCC(=O)N([C@@H](C)CO)C[C@H]2C)c1  2.11%
10. O=C(Nc1c(Cl)c(C2CC2)nn1-c1ccccc1)C(Cl)(Cl)Cl  1.34%
11. COc1ccc(SSc2ccc(OC)cc2C(=O)O)c(C(=O)O)c1  -0.05%
12. CCn1c(SCC(=O)N2CCCC2=O)nc2ccccc21  -1.54%
13. CC(=O)c1cccc(-c2cnc3c(NC=O)cc(-c4ccccc4Oc4ccccc4)cn23)c1  -2.03%
14. O=C1[C@@H](c2ccccc2)[C@@H](c2ccccc2)N1c1ccccc1  -3.37%
15. CCOC(=O)Cn1c2c(n(-c3ccc(F)cc3)c1=O)C=C(c1ccccc1)[C@@H](C)C(C(=O)N(C)C1CCCCC1)=C2  -3.57%
16. Nc1ncnc2c1ncn2[C@@H]1O[C@H](C(=O)N[C@@H](CCc2ccccc2)C(=O)N2CCCN(Cc3cccs3)CC2)[C@@H](O)[C@H]1O  -6.61%
17. COc1cccc(CC(=O)N2CCN(C(=O)C(=O)c3cccc(C(F)(F)F)c3)CC2)c1  -7.68%
18. O=S1(=O)c2c(cccc2N2CCCC2)O[C@H](COCc2ccccc2)CN1C1CC1  -15.6%

With `CCC(=C/c1sc2ccc3ccccc3c2[n+]1C)/C=C1\Sc2ccc3ccccc3c2N1C` the inhibition was 39.3% (active).
For `CN(C)CCNC(=O)c1ccc(-c2cn3c(-c4ccc(Oc5ccccc5)cc4)cnc3cn2)cc1`, the inhibition was 40.4% (active).
For `CCn1c(SCc2cc(=O)n3ccsc3n2)nc2ccccc21`, the inhibition was 26.2% (active).
